Laboratory results from ChEMBL document CHEMBL3046448, “Design and syntheses of novel phthalazin-1(2H)-one derivatives as acetohydroxyacid synthase inhibitors” (J Agric Food Chem, 2006).
pKi: −log10 of the molar value.

Columns and labels:
Digitaria sanguinalis [1] = experiment: Herbicidal activity against Digitaria sanguinalis (hairy crabgrass) assessed as growth inhibition at 150 g ai/ha applied as post-emergence treatment under green house conditions measured 15 days post compound treatment; assay type: functional; conditions: 360 h, read-out: GI
In short: (§1)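 Monocot weeds grown in pots in a greenhouse and sprayed post-emergence at the one-leaf stage. Clay soil: pH 6.5, 1.6% organic matter, 37.3% clay, CEC 12.1 cmol/kg. Formulation: 100 g/L emulsified concentrate (DMF, TW-80) diluted with water to 150 g ai/ha. Untreated and DMF controls included. Growth inhibition scored visually after 15 days: ++ >80%, + 50-80%, − <50%.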

[2] = biological target: T1, Acetolactate synthase, chloroplastic (Arabidopsis thaliana, UniProt P17597); experiment: Inhibition of wild type Arabidopsis thaliana acetohydroxyacid synthase
T1 sequence (P17597 whole entry): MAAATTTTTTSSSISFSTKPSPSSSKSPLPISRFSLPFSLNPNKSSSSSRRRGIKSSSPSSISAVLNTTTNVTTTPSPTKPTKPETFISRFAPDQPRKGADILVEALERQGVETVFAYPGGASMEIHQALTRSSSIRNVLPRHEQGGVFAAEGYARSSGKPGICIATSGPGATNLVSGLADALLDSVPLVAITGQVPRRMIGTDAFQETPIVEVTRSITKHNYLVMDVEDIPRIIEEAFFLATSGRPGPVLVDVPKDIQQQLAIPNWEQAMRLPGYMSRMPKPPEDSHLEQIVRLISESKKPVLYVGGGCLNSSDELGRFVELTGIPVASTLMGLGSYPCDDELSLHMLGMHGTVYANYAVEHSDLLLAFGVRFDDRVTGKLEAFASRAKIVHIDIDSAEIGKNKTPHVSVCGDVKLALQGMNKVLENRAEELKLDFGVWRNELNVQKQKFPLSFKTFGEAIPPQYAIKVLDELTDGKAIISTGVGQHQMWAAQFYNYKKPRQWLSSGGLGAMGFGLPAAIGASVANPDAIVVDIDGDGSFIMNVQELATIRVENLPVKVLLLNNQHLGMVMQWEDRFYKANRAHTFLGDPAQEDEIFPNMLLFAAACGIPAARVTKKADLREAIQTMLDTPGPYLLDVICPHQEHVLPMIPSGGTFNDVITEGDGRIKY

Amaranthus retroflexus [3] = experiment: Herbicidal activity against Amaranthus retroflexus assessed as growth inhibition at 150 g ai/ha applied as post-emergence treatment under green house conditions measured 15 days post compound treatment; assay type: functional; conditions: 360 h, read-out: GI
In short: (§2)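 Post-emergence spray on pot-grown dicot weeds at the two-leaf stage in a greenhouse. Clay soil: pH 6.5, 1.6% organic matter, 37.3% clay, CEC 12.1 cmol/kg. Formulation: 100 g/L DMF/TW-80 emulsified concentrate, water-diluted to 150 g ai/ha. Untreated and DMF solvent controls. Visual inhibition rating at 15 days: ++ >80%, + 50-80%, − <50%.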

Echinochloa crus-galli [4] = experiment: Herbicidal activity against Echinochloa crus-galli (barnyard grass) assessed as growth inhibition at 150 g ai/ha applied as pre-emergence treatment 24 hr after weeds seeds sowing under green house conditions measured 15 days post compound treatment; assay type: functional; conditions: read-out: GI
In short: (§3)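 Pre-emergence spray applied 24 h after sowing weeds in pots in a greenhouse. Clay soil: pH 6.5, 1.6% organic matter, 37.3% clay, CEC 12.1 cmol/kg. Formulation: 100 g/L emulsified concentrate (DMF solvent, TW-80 emulsifier) diluted with water to 150 g ai/ha. Untreated and DMF-treated controls. Growth inhibition judged visually at 15 days: ++ >80%, + 50-80%, − <50%.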

Echinochloa crus-galli [5] = experiment: Herbicidal activity against Echinochloa crus-galli (barnyard grass) assessed as growth inhibition at 150 g ai/ha applied as post-emergence treatment under green house conditions measured 15 days post compound treatment; assay type: functional; conditions: 360 h, read-out: GI; in short: as §1
Setaria viridis [6] = experiment: Herbicidal activity against Setaria viridis (green foxtail) assessed as growth inhibition at 150 g ai/ha applied as post-emergence treatment under green house conditions measured 15 days post compound treatment; assay type: functional; conditions: 360 h, read-out: GI; in short: as §1
Chenopodium album [7] = experiment: Herbicidal activity against Chenopodium album assessed as growth inhibition at 150 g ai/ha applied as post-emergence treatment under green house conditions measured 15 days post compound treatment; assay type: functional; conditions: 360 h, read-out: GI; in short: as §2
Chenopodium album [8] = experiment: Herbicidal activity against Chenopodium album assessed as growth inhibition at 150 g ai/ha applied as pre-emergence treatment 24 hr after weeds seeds sowing under green house conditions measured 15 days post compound treatment; assay type: functional; conditions: read-out: GI; in short: as §3
Brassica juncea [9] = experiment: Herbicidal activity against Brassica juncea assessed as growth inhibition at 150 g ai/ha applied as post-emergence treatment under green house conditions measured 15 days post compound treatment; assay type: functional; conditions: 360 h, read-out: GI; in short: as §2
Setaria viridis [10] = experiment: Herbicidal activity against Setaria viridis (green foxtail) assessed as growth inhibition at 150 g ai/ha applied as pre-emergence treatment 24 hr after weeds seeds sowing under green house conditions measured 15 days post compound treatment; assay type: functional; conditions: read-out: GI; in short: as §3
Digitaria sanguinalis [11] = experiment: Herbicidal activity against Digitaria sanguinalis (hairy crabgrass) assessed as growth inhibition at 150 g ai/ha applied as pre-emergence treatment 24 hr after weeds seeds sowing under green house conditions measured 15 days post compound treatment; assay type: functional; conditions: read-out: GI; in short: as §3
Amaranthus retroflexus [12] = experiment: Herbicidal activity against Amaranthus retroflexus assessed as growth inhibition at 150 g ai/ha applied as pre-emergence treatment 24 hr after weeds seeds sowing under green house conditions measured 15 days post compound treatment; assay type: functional; conditions: read-out: GI; in short: as §3
Brassica juncea [13] = experiment: Herbicidal activity against Brassica juncea assessed as growth inhibition at 150 g ai/ha applied as pre-emergence treatment 24 hr after weeds seeds sowing under green house conditions measured 15 days post compound treatment; assay type: functional; conditions: read-out: GI; in short: as §3

Row | Structure (SMILES) | inhibition of growth at 150 g/ha (Digitaria sanguinalis [1]) | pKi [2] | inhibition of growth at 150 g/ha (Amaranthus retroflexus [3]) | inhibition of growth at 150 g/ha (Echinochloa crus-galli [4]) | inhibition of growth at 150 g/ha (Echinochloa crus-galli [5]) | inhibition of growth at 150 g/ha (Setaria viridis [6]) | inhibition of growth at 150 g/ha (Chenopodium album [7]) | inhibition of growth at 150 g/ha (Chenopodium album [8]) | inhibition of growth at 150 g/ha (Brassica juncea [9]) | inhibition of growth at 150 g/ha (Setaria viridis [10]) | inhibition of growth at 150 g/ha (Digitaria sanguinalis [11]) | inhibition of growth at 150 g/ha (Amaranthus retroflexus [12]) | inhibition of growth at 150 g/ha (Brassica juncea [13])
1 | COc1cc(OC)nc(Oc2cccc3c(C)nn(Cc4cc(C)ccc4[N+](=O)[O-])c(=O)c23)n1 | < 50% | 3.51 | > 80% | < 50% | 50% | 50% | 50% | < 50% | 50% | < 50% | < 50% | < 50% | < 50%
2 | COc1cc(OC)nc(Oc2cccc3c(C)nn(Cc4ccccc4Cl)c(=O)c23)n1 | < 50% | 3.68 | < 50% | < 50% | < 50% | < 50% | < 50% | < 50% | < 50% | < 50% | < 50% | < 50% | < 50%
3 | COc1cc(OC)nc(Oc2cccc3c(C)nn(Cc4cccc(Cl)c4)c(=O)c23)n1 | < 50% | 3.67 | > 80% | < 50% | 50% | < 50% | 50% | < 50% | 50% | < 50% | < 50% | < 50% | < 50%
4 | COc1cc(OC)nc(Oc2cccc3c(C)nn(Cc4ccc(F)cc4F)c(=O)c23)n1 | < 50% | 2.98 | > 80% | < 50% | 50% | 50% | < 50% | < 50% | 50% | < 50% | < 50% | < 50% | < 50%
5 | COc1cc(OC)nc(Oc2cccc3c(C)nn(CC(=O)OC(C)(C)C)c(=O)c23)n1 | < 50% | 2.81 | < 50% | < 50% | < 50% | < 50% | < 50% | < 50% | < 50% | < 50% | < 50% | < 50% | < 50%
6 | CCn1nc(C)c2cccc(Oc3nc(OC)cc(OC)n3)c2c1=O | > 80% | 2.77 | > 80% | < 50% | > 80% | > 80% | 50% | < 50% | < 50% | < 50% | < 50% | < 50% | < 50%
7 | COc1cc(OC)nc(Oc2cccc3c(C)nn(Cc4ccc(Cl)cc4)c(=O)c23)n1 | < 50% | 3.69 | < 50% | < 50% | < 50% | < 50% | < 50% | < 50% | < 50% | < 50% | < 50% | < 50% | < 50%
8 | COc1cc(OC)nc(Oc2cccc3c(C)nn(Cc4ccc(Br)cc4F)c(=O)c23)n1 | < 50% | 3.38 | < 50% | < 50% | < 50% | < 50% | < 50% | < 50% | < 50% | < 50% | < 50% | < 50% | < 50%
9 | C=CCn1nc(C)c2cccc(Oc3nc(OC)cc(OC)n3)c2c1=O | 50% | 2.28 | > 80% | < 50% | > 80% | > 80% | 50% | < 50% | < 50% | < 50% | < 50% | < 50% | < 50%
10 | COc1cc(OC)nc(Oc2cccc3c(C)nn(CC4OCCO4)c(=O)c23)n1 | 50% | 3.11 | > 80% | < 50% | 50% | > 80% | 50% | < 50% | 50% | < 50% | < 50% | < 50% | < 50%
11 | CCOC(=O)Cn1nc(C)c2cccc(Oc3nc(OC)cc(OC)n3)c2c1=O | 50% | 3.25 | > 80% | < 50% | > 80% | > 80% | 50% | < 50% | < 50% | < 50% | < 50% | < 50% | < 50%
